# Laboratory results published in the RNAGym collection of RNA variant scans (doi:10.1126/science.aae0568).
# Fewer inactive variants are shown than the library holds.
# B1: tRNA (parent)
# chain: GUUCCGUUGGCGUAAUGGUAACGCGUCUCCCUCCUAAGGAGAAGACUGCGGGUUCGAGUCCCGUACGGAACG
# Variants of: B1
# Test: yeast fitness relative to wild type (ratio to wild type); higher = fitter; tRNA-Arg(CCU), competitive growth, 37 C, YPD
# In short: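 The tRNA-Arg(CCU) gene variants were made by chemical synthesis with a 3% per-site mutation rate at 69 sites and inserted at the native genomic locus of Saccharomyces cerevisiae. After pooling, the strains were competed in YPD at 37°C for 24 hours in six parallel replicates. Gene amplicons from the start population and each end population were read by 100-nucleotide paired-end sequencing, and Darwinian fitness relative to wild type was taken from genotype frequency changes. Genotypes needed ≥ 100 starting reads, and estimates < 0.5 were set to 0.5.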
row,Variant,yeast fitness
1,GUUCCGUGGGCGUAAUGGUAACGCGUCUCCCUCCUAAGGAGAAGACUGCGGGCUCGAGUCCCGUACGGAACG,0.806
2,GUUCCGUUAGCGUCAUGGUAACGCCUCUCCCUCCUAAGGAGAAGACUGCGGGUUCAAGUCCCGUACGGAACG,0.579
3,GUUCCGUUAGCGUUAUGGUAACGCGUCUGCCUCAUAAGGAGAAGACUGCGGGUUCGAGUCCCGUACGGAACG,0.55
4,GUUCCGUUAGCGUAUUGGUAACGCGUCUGCCUUCUCAGGAGAAGACUGCGGGUUCGAGUCCCGUACAGAACG,≤ 0.5
5,GUUCCGUUAGCGUUAUGGUAACGCGUCUGCCUCAUAAGGAGAAGACUGCGGGUUCAAGUCCCGUACGGAACG,≤ 0.5
6,GUUCCGUUAGCGUAAUGGUAUCGUGUCUUCCUCCUAAGGAGAAGACUGUGGGUUCGAGUCCCGUACGGAACG,≤ 0.5
7,GUUCCGUUAGCGUAAUGGUACCGCGUCUCCCUCAUAAGGAGAGGACUGCGGGUUCGAGUCCCGUACGGAACG,≤ 0.5
8,GUUCCGUGGGCGUAAUGGUAACGCGUCUCCCUCCAAAGGAGAAGACUGCGGGUACGAGUCCCGUACGGAACG,0.548
9,GUUCCGUUAGCGUAAUGGUGACGCGUCUCUCUCCUAAGGAGAAGACUGCGGAUUCGAGUCCCGUACGAAACG,≤ 0.5
10,GUUCCGUUAGCGUAAUGGUAACGCGUCUCCCUCCUCAGGAGAAGCCUGCGGGUUCGAGUCCCGUACGGAACG,0.602
11,GUUCCGUUAGCGUAAUGGUAGCGCGUCUCCCUCCUAAGGAGAAGACUGCGGGUUCGACUCCCGUACGGACCG,≤ 0.5
12,GUUCCGUUAGCGUAUUGGUAACGCGUCUCCCUCCUAAGGAGAAGUCUGCGGGUUCGAGUCCCGUACGGAACG,0.533
13,GUUCCGUUAGCGUACUGGUAACGCGUCUCCCUCCUAAGGAGAAGACUGCGGGUUCGAGUCCCGUACGGAACG,0.788
14,GUUCCGUUAGCGUAUUGGUGACGCGUCUCCCUCCUAAGGAGAAGACUGCGGGUUCGAGUCCCGUACGGAACG,0.503
15,GUUCCGUUAGCGUCAUGGUAACGCGUCUCCCUCCUAAGGAGAAGACUGCGGGUUCGAAUCCCGUACGGAACG,0.546
16,GUUCCGUUAGCGUAAUGGUAUCGCGUCCCCCUCCUAAGGAGAAAACUGCGGGUUGGAGUCCCGUACGGAACG,≤ 0.5
17,GUUCCGUUAGCGUGAUGGUAACGCGUCUCCCUCCUAAGGAGAAGACUGCGGGUUCAAGUCCCGUACAGAACG,≤ 0.5
18,GUUCCGUUAGCGUAAUGGUAUCGCGUCUCCCUCCUAAGGAGAAGACUGCGGGUUCGAGUCCCGUAGGGAACG,≤ 0.5
19,GUUCCGUUAGCGUAAUGGUAACGCGUCUCCCUCCUGAGGAGAAGACUGCGGGUUCGAGUCCCGUACGUAACG,0.743

row,Variant,yeast fitness
1,GUUCCGUUAGCGUUAUGGUAACGCGUCUGCCUCAUAAGGAGAAGACUGCGGGUUCGAGUCCUGUACGGAACG,≤ 0.5
2,GUUCCGUUAGCGUAAUGGUAGCGCGUCUGCCUCGUAAGGAGAAGACUGCGGGUUCGAGUCCCGUACGGAACG,≤ 0.5
3,GUUCCGUUAGCGUGAUGGUAACGCGUCUCCCUCCUAAGGAGAAGACUGCGGGUUCGAGUCCCGUACGGAACG,0.908
4,GUUCCGUUAGCGUCAUGGUAACGCGUCUCCCUCCUAAGGAGAAGACUGCGGGUUCGAGUCCCGUACGGAACG,0.591
5,GUUCCGUUAGCGUACUGGUAACGCGUCUCCCUCCUAAGGAGAAGACUGCGGGUUCAAGUCUCGUACGGAACG,≤ 0.5
6,GUUCCGUUAGCGUAAUGGUGACGCGUCUCCCUCCUAAGGAGAAGACUGUGGGUUCGAGUCCCGUACGGAACG,0.847
7,GUUCCGUUAGCGUAGUGGUUACGCGUCCCCCUCCUAAGGAGAAGACUGCGGGUUCGAGUCCCGUACGGAACG,0.551
8,GUUCCGUUAGCGUACUGGUAACGCGUCUCCCUCCUAAGGAGAUGACUGCGGGUUCGAGUCCCGUACGGAACG,≤ 0.5
9,GUUCCGUUAGCGUAGUGGUUACGCGUCCCCCUCCUAAGGAGAAGUCUGCGGGUUCGAGUCCCGUACGGAACG,≤ 0.5
10,GUUCCGUUAGCGUAAUGGUAUCGCGUCUCCCUCCUAAGCAGAAGACUGCGGGUUCGAGUCCCGUACGGAACG,≤ 0.5
11,GUUCCGUUAGCGUAAUGGUAUCGCGUCUCCGUCCUAAGGAGAAGACUGCGGGUUCGAGUCCCAUAAGGAACG,≤ 0.5
12,GUUCCGUUAGCGUAAUGGUUUCGCGUCUCCCUCCUAAGGAGAAGACUGCGGGUUCGAGUCCCGUACGGAACG,≤ 0.5
13,GUUCCGUGGGCGUAAUGGUAACGCGUCGCCCUCAUAAGGAGAAGACUGCGGGUUCGAGUCCCGUACGGAACG,≤ 0.5
14,GUUCCGUUAGCGUAAUGGUAACGCGUCUCCCUCCUCAAGAGAAGACUGCGGGUUCGAGUCCCGUACGGAACG,≤ 0.5
15,GUUCCGUUAGCGUAGAGGUAACCCGUCUCCCUCCUAAGGAGAAGACUGCGGGUUCGAGUCCCGUACGGAACG,≤ 0.5
16,GUUCCGUUAGCGUAUUGGUAACGCGUCUCCCUCCUAAGGAAAAGACUGCGGGUUCGAGUCCCGUACGGAACG,≤ 0.5
17,GUUCCGUGGGCGUAAUGGUAACGCGUCUCCCCCGUAAGGAGAAGACUGCGGGUUCGAGUCCCGUACGAAACG,0.598
18,GUUCCGUUAGCGUAAUGGUAACGCGUCUCCCUCCUCAGGAGAAGACUGAGGGUUUGGGUCCCGUACGGUACG,≤ 0.5
19,GUUCCGUUAGCGUAAUGGUAACGCGUCUCCCUCCUCAGGAGAAGACUACGGGUUCGAGUCCCGUACAGAACG,≤ 0.5
